Assay [1] concerns the target T1, Lutropin-choriogonadotropic hormone receptor (Homo sapiens, UniProt P22888). Nature of the assay: Agonist activity at human LH receptor expressed in CHO cells assessed as production of cAMP after 60 mins by SPA relative to luteinizing harmone. It is filed as functional, cell-based.
For assay [2], the target named is T1, Lutropin-choriogonadotropic hormone receptor. Nature of the assay: Agonist activity at human LH receptor expressed in CHO cells assessed as production of cAMP after 60 mins by SPA. It is filed as functional, cell-based.
The target of assay [3] is Lutropin-choriogonadotropic hormone receptor (Rattus norvegicus) (UniProt P16235). Description: Efficacy at LH receptor in Sprague-Dawley rat Leydig cells assessed as production of testosterone after 3 hrs. It is filed as cell-based. Summed up: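 Leydig cells from male Sprague–Dawley rats aged 21–40 days. Decapsulated testis digested 15 min at 37 °C, 5% CO2, in phenol red-free DMEM/F12 with 0.1% collagenase. Washed cells plated at 350,000/well in phenol red-free DMEM/F12 with 0.1% BSA and stimulated 3 h. After centrifugation, medium testosterone measured by ELISA. ED50 and efficacy derived.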
Lutropin-choriogonadotropic hormone receptor (Rattus norvegicus), sequence (P16235 whole entry): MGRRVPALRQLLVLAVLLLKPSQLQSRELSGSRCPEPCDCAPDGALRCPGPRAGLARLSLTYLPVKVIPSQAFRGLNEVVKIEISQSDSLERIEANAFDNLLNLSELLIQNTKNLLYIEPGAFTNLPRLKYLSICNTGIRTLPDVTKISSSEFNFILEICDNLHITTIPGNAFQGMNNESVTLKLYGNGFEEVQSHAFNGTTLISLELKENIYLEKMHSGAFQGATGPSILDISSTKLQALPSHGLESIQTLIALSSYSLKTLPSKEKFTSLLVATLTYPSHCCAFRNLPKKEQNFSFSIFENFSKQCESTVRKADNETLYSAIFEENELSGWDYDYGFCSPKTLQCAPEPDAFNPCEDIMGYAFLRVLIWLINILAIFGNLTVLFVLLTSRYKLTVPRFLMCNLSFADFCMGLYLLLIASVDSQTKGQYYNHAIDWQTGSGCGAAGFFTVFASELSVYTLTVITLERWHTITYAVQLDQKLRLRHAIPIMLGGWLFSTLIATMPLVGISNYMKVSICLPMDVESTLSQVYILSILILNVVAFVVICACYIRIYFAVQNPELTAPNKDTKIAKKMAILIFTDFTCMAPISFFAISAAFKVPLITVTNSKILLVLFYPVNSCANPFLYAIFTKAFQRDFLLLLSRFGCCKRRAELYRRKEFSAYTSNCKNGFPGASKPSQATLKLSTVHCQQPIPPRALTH

Assay [4] relates to Rattus norvegicus. Nature of the assay: Induction of testosterone in Sprague-Dawley rat at 4 to 32 mg/kg, ip by radioimmunoassay. It is filed as functional, organism-based. The procedure, abridged: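 Adult Sprague–Dawley rats implanted subcutaneously in the scapular region on day 1 with a 7-day slow-release pellet of 7.5 mg diethylstilbestrol. Two days later, ip injection of 0, 4, 16 or 32 mg/kg; 3 rats per group. Blood taken by retro-orbital plexus 2 h after dosing; serum frozen at -80 °C. Testosterone measured by ELISA (legend says radioimmunoassay), with standard deviations.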

Experimental findings from ChEMBL document CHEMBL1139172, “Identification, synthesis, and biological evaluation of novel pyrazoles as low molecular weight luteinizing hormone receptor agonists” (Bioorg Med Chem Lett, 2007) are described below.

Bounds are passed on as bounds.

T1 sequence (P22888 whole entry): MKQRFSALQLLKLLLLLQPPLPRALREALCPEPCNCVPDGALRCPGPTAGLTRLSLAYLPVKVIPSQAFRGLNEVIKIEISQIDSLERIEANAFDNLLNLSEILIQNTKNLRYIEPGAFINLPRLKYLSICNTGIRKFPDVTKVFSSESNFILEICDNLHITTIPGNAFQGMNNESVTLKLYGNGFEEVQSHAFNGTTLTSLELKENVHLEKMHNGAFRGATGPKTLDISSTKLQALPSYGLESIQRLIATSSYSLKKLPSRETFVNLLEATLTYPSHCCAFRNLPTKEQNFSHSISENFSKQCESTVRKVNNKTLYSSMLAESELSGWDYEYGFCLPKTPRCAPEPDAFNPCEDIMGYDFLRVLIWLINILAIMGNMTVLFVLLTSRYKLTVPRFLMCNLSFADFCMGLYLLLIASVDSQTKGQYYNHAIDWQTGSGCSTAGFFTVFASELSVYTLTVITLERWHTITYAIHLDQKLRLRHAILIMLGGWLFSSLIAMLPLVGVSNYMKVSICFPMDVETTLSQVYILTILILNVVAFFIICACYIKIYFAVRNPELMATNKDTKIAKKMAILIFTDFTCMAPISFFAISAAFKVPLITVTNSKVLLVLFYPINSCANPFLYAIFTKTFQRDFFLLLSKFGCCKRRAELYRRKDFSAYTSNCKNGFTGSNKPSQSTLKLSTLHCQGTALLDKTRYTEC

Turning to `CC(C)(C)c1ccc(-n2nc(-c3cccnc3)cc2CCCCC(=O)NCCc2ccc(O)cc2)cc1`, in assay [1], the Activity came out at 45%. For the same molecule, the EC50 (usually the midpoint of the concentration-response curve) in assay [2] came to 0.08 µM.

For the molecule `CC(C)(C)c1ccc(-n2nc(-c3cccnc3)cc2CCC(=O)N[C@@H](Cc2ccc(O)cc2)C(N)=O)cc1`, in assay [2], the EC50 is greater than 100 µM.

In the case of `CC(C)(C)c1ccc(-n2nc(-c3ccccn3)cc2CCCCCC(=O)N[C@H](C(N)=O)c2ccc(O)cc2)cc1`, in assay [1], the Activity stood at 78%. The concentration for a half-maximal effect (EC50) in assay [2] was 0.17 µM.

Consider `CC(C)(C)c1ccc(-n2nc(-c3cccnc3)cc2CCCCC(=O)N[C@@H](Cc2ccc(O)cc2)C(N)=O)cc1`, for which, in assay [3], the ED50 was 1.31 µM and the Efficacy worked out at 78%. The Activity in assay [1] worked out at 70%. Also, the Activity result in assay [4] was “Dose-dependent effect”. Moreover, the 50% effective concentration (EC50) in assay [2] amounted to 0.02 µM.

In the case of `CC(C)(C)c1ccc(-n2nc(-c3cc4ccccc4cn3)cc2-c2cccc(C(=O)N[C@@H](Cc3ccc(O)cc3)C(N)=O)c2)cc1`, in assay [1], the Activity worked out at 19%. The EC50 in assay [2] came out at 0.5 µM.

Regarding `CC(C)(C)c1ccc(-n2nc(-c3ccncc3)cc2NCCCC(=O)N[C@@H](Cc2ccc(O)cc2)C(N)=O)cc1`, the concentration for a half-maximal effect (EC50) in assay [2] was greater than 100 µM.

`CC(C)(C)Oc1ccc(C[C@H](NC(=O)CCCCc2cc(-c3cccnc3)nn2-c2ccc(C(C)(C)C)cc2)C(N)=O)cc1`: the Activity in assay [1] worked out at 72%. Also, in assay [2], the concentration giving a half-maximal response (EC50) worked out at 12.1 µM.

For `CC(C)(C)c1ccc(-n2nc(-c3ccncc3)cc2CCCCC(=O)N[C@H](CC(N)=O)Cc2ccc(O)cc2)cc1`, in assay [1], the Activity is 66%. The EC50 in assay [2] came to 0.19 µM.

Turning to `CC(C)(C)c1ccc(-n2nc(CCCCC(=O)N[C@@H](Cc3ccc(O)cc3)C(N)=O)cc2-c2ccncc2)cc1`, the half-maximal effective concentration (EC50) in assay [2] is 2.3 µM.

`CC(C)(C)c1ccc(-n2nc(-c3ccncc3)cc2CCCCC(=O)N[C@@H](Cc2ccc(O)cc2)C(N)=O)cc1`: the Activity in assay [1] was found to be 55%. Further, the EC50 in assay [2] was 0.25 µM.

For the molecule `CC(C)(C)c1ccc(-n2nc(-c3ccccn3)cc2CCCCCC(=O)N[C@@H](Cc2cccc(O)c2)C(N)=O)cc1`, the Activity in assay [1] came to 41%. For the same molecule, in assay [2], the EC50 stood at 0.15 µM.
